Data on 48 sequences can be found in the EternaBench riboswitch data.

This data set deals with MS2 coat protein. Kind of data set: apparent Kd, MS2 coat protein; higher = weaker binding; RNA-MaP array; FMN 200 µM where present. In short, it runs like this:
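Stalled E. coli RNA polymerase transcribed the designs on Illumina sequencing-chip clusters. SNAP-549-labelled MS2 coat protein was titrated from 0.7 or 1.5 nM, doubling to 3 µM, without and then with constant ligand, in 100 mM Tris-HCl pH 7.5, 80 mM KCl, 4 mM MgCl2, BSA, DTT, yeast tRNA and Tween-20. Per-cluster binding curves were fitted to green signal normalised to red-channel RNA signal and control-cluster median Fmax. The apparent Kd is the median of the filtered fits.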

The mark [1] stands for this setting: ligand present: flavin mononucleotide, designed as: OFF switch for flavin mononucleotide.
Setting [2] is: designed as: OFF switch for flavin mononucleotide, no ligand.
Setting [3] is: designed as: ON switch for flavin mononucleotide, no ligand.
[4] abbreviates: ligand present: flavin mononucleotide, designed as: ON switch for flavin mononucleotide.

For “CGAUAACAUAGUUAUCCGUAACGGACAUGAGGAUCACCCAUGUAGGAUAUGUUACUAAACUAGUAACAGAAGGACAUGAGUCUU”, the “apparent Kd” value under setting [1] turned out to be 295 nM. On to “GAAGUUAGAGGAUAUACAUGAGGAUCACCCAUGUGUGUUGUGAACAAUGUAUGUUUAUGUAGAAGGCUAACUUC”, for which the “apparent Kd” value came to 79.4 nM under setting [2] and 241 nM under setting [1]. The matching figures for “UUAUGUUUUGUAGGAUAUCAUUAGUUAUGUAUUAUAAUUGAAAUUUUGUUAUGAGAAGGACAUUUACAUGAGGAUCACCCAUGU”: 13.9 nM and 9.9 nM. In the same order, the values of “UCGCUGCGAGGAUAUACAUGAGGAUCACCCAUGUACGGGUCCGGGUCUUCGUCUAUUGGUAGAAGGCGCAGUGA” are 54.2 nM and 277 nM. The matching figures for “GGCUGGUGACAGCAUCCAUCAAAACAUGAGGAUCACCCAUGUAGAAGGCUGUACGGUUACCGUACAGAGGAUAUACAAUGAUGA”: 14.5 nM and 24.2 nM. Regarding “GCCUGUGAAGGAUAUACAUGAGGAUCACCCAUGUGGCGGGCAUACCCGCCGAGACCGUGUAGAAGGUCAUAGUA”, the “apparent Kd” value runs as follows: under setting [2], 67.5 nM; under setting [1], 57.6 nM.

For the sequence “UCCAUCGUAUGAGGAUAUGGAACUGAAACAGUUCCAGAAGGCAUGUCAAUAGACAUGAGGAUCACCCAUGUAUUAUCGAUGGAA”, the “apparent Kd” value under setting [3] was determined as 429 nM and the “apparent Kd” value under setting [4] was 42.9 nM. For the sequence “UAUAUAUAGUAAGGAUAUGUAAUUACUUUAUAAACAGAAGGUACUGACAUGAGGAUCACCCAUGUUUUAGUGUGGGCAUGUAGA”, the “apparent Kd” value reads like this: under setting [2], 87 nM; under setting [1], 113 nM.

“UCAUUGAUUGUGAGGAUAUCGAUGUGAUGGAUUGUCGAGAAGGCACAUGAGGAUCACCCAUGUGGGUGUGGGCU”: the “apparent Kd” value is, setting by setting: under setting [2], 864 nM; under setting [1], 454 nM.

Turning to “AUCAGCUCGUCAGGAUAUACCUCACUGCGUCAGCAGUGUGGUAAGAUCACAUGAGGAUCACCCAUGUAGAAGGGACGAGCUGAU”, the “apparent Kd” value is, setting by setting: under setting [2], 6.44 nM; under setting [1], 6.19 nM. The matching figures for “UGUGUCUGUAGAGGAUAUCCGAGCGUUCGGCGAGGAGAAGGCUGCAACACAUGAGGAUCACCCAUGUAGGUUGUGUCUCCCUAC”: 10.9 nM and 32.2 nM. Take “GUAGCAUUGAGAGGAUAUCCAUACCGGAAACGGACAUGAGGAUCACCCAUGUGGCGAAAGCCAUGGGAGAAGGCUCUAUGCUAC”: the “apparent Kd” value under setting [3] worked out at 10.2 nM and the “apparent Kd” value under setting [4] came to 5.44 nM. The matching figures for “CAGUACUGUCGAGAGGAUAUGCGGUGAUGGACAUGAGGAUCACCCAUGUUAGCGACAGCAUCACGGCAGAAGGCUCUACUGCUGC”: 47.9 nM and 17.2 nM. With “CCUCUUGGGCAAGGAUAUCCUGCGCGGUUCCGGUUCGUGUCUGUCACAUGAGGAUCACCCAUGUGGGAGAAGGUGCCUGCGGUC”, the “apparent Kd” value reads like this: under setting [2], 17.9 nM; under setting [1], 24.2 nM. In the same order, the values of “GUCACGUAAGGAUAUCAUUAGUUGGACAUGAGGAUCACCCAUGUGAGACUAACUCCGGCGUGAGAAGGUGCGUUAA” are 13.4 nM and 16.7 nM. In the same order, the values of “CGUUCAGAGAACGAUACGAAUAGACAUGAGGAUCACCCAUGUAGAAGGACAACGGAAUAAACGUUGUAGGAUAUACAUUUAGUG” are 41.3 nM and 111 nM. Consider “GACAUGGUCCAGAAGGGCUAUCUAUUUAAGUACGAUUUAGAACAGCAUAGCAGGAUAUGGCUAACAUGAGGAUCACCCAUGUUC”, for which the “apparent Kd” value is, setting by setting: under setting [3], 20.5 nM; under setting [4], 9.26 nM. Turning to “ACAGUGCGAGGAUAUACAUGAGGAUCACCCAUGUGAGAGAAAUAAGUGAGGAAGAAAAGUAGAAGGCGCGUUGA”, the “apparent Kd” value reads like this: under setting [2], 75.5 nM; under setting [1], 91.7 nM. In the case of “UGGUACUAGGGAGGAUAUGGGAAGAUACAUGAGGAUCACCCAUGUUUAUGAAUGCCGAGAGGCAACUAGAAGGCCCUAGUACCU”, the “apparent Kd” value came to 292 nM under setting [3] and 13 nM under setting [4].

Regarding “UGUAAUGUUAUUACAGAGGUUUAGAAGGAUAUACAUCGACAUGACCGUACAUGAGGAUCACCCAUGUAGAAGGUCUAACUUCGU”, the “apparent Kd” value under setting [2] is 5.43 nM and the “apparent Kd” value under setting [1] was 5.31 nM. The matching figures for “UUGUUAUAUGUAGGAUAUGCAUAUUAUUAUUAUGCAGAAGGACAUGAGGAUCACCCAUGUAUAUUAUUGUUAUAUGUUAUAUAU”: 23 nM and 25.4 nM. The matching figures for “UGACAUAUAUAGAAGGGUAGUAGGGUUUUACAUGAGGAUCACCCAUGUAUUAUAGGAUAUGUGUAAAGUUAUUAUUAAAGUAAA”: 22.5 nM and 17.2 nM. In the same order, the values of “GUUAGACAUGAGGAUCACCCAUGUGAGGAUAUGAUGCGAAUAAAGAAUGAAGUAAGCAUCAGAAGGCACAUAUG” are 267 nM and 381 nM. On to “AACUGACAUGAGGAUCACCCAUGUCAGGAUAUGAUUUGACGAAAUAAAACACGUCAUAUCAGAAGGGACAUGGA”, for which the “apparent Kd” value is 26.5 nM under setting [2] and 48.6 nM under setting [1].

In the case of “GGGUACAUCGGAGGAUAUCAUGUAAAUACAUGAGGAUCACCCAUGUCGAUGGAUACAUCGGAGAUUGAGAAGGCCGAUGUACCG”, the “apparent Kd” value worked out at 13 nM under setting [3] and 5.34 nM under setting [4]. Regarding “AACUAUGUAUUUAUAGUGUCUGACAGAAGGCAAUAGGUUGUGACCGACAUGAGGAUCACCCAUGUUGAGGAUAUGUCUAGCUAC”, the “apparent Kd” value is, setting by setting: under setting [2], 40.4 nM; under setting [1], 264 nM.

As for “GCCAACGCAUGAGGAUAUGCUCCCGUUUCGGGAGCAGAAGGCAUGUCAUAAGACAUGAGGAUCACCCAUGUAGUCAAGAUGGCA”, the “apparent Kd” value came out at 291 nM under setting [3] and 16.7 nM under setting [4].

Take “AAUUCACAUGAGGAUCACCCAUGUCAGGAUAUGGUGACGCGGGUUUCGGUGCGUGUUGCCAGAAGGGACGGCUG”: the “apparent Kd” value under setting [1] was found to be 115 nM.

“UAGGAGUCAGGAUAUGCGAGAGAUUGAAGUAUGGGAUGUGAGCAGAAGGGACAUGAGGAUCACCCAUGUAUGGA”: the “apparent Kd” value reads like this: under setting [2], 167 nM; under setting [1], 150 nM. In the case of “AACCUACAUGAGGAUCACCCAUGUAUCUGAGGCACAGGAUAUCGACAGGCAAGACACCUGCGAGAAGGGUGACCUC”, the “apparent Kd” value worked out at 94 nM under setting [3] and 39.9 nM under setting [4].

In the case of “AAUAUGUCAUCAGGAUAUCGAGACCGGCGAGUACGAGAAGGGAUGACAUGAGGAUCACCCAUGUGAGACGCGUGAUUUGCAGGU”, the “apparent Kd” value was determined as 105 nM under setting [2] and 304 nM under setting [1]. “GUAGCAAUCGGAGGAUAUUCAUACCGGAAACGGACAUGAGGAUCACCCAUGUGGCGAAAGCCUUGGGAGAAGGCCGAUUGCUAC”: the “apparent Kd” value was found to be 614 nM under setting [3] and 21.2 nM under setting [4]. Consider “AAUAGCUGAGGAUAUACAUGAGGAUCACCCAUGUAUUAGUAGGCUGGGAAUAAAUCGUGUAGAAGGCAGGAUGA”, for which the “apparent Kd” value by setting is: under setting [2], 16 nM; under setting [1], 27.2 nM. For “UUAAUUAUACAAGGAUAUCUAUUGUUAUGUCGACUUACAUGAGGAUCACCCAUGUUAAUAUAUGAAGAGAAGGUGUAUUUUCAG”, the “apparent Kd” value runs as follows: under setting [3], 157 nM; under setting [4], 90 nM.

Take “UGGGCUUUAGGAUAUGCGUGUUGUAGUCGGCGAUGUGGUUCACAUGAGGAUCACCCAUGUAGAAGGAGGGUUUA”: the “apparent Kd” value reads like this: under setting [2], 139 nM; under setting [1], 120 nM. The matching figures for “GUCCUCUCUGAGGAUAUUAUCCGGUCCGAUUGAUAAGAAGGCAGUACAUGAGGAUCACCCAUGUGGGUCGUCUG”: 37.4 nM and 111 nM. In the same order, the values of “CGAUAUUAUGCAGGAUAUCUAUCUUGAAUGAGGAGAGAAGGGCAUAGGGAGACAUAAGCCUUAUUACAUGAGGAUCACCCAUGU” are 11.2 nM and 9.38 nM. In the same order, the values of “AGUGUGUGGCAGGAUAUUCCGGUCGUGGGUCGGGAAGAAGGGUCUACAUGAGGAUCACCCAUGUGAGCGGUUGA” are 210 nM and 241 nM. “UGGUACAUGGGAGGAUAUCCUCAACAUGAGGAUCACCCAUGUAAGAAUUAUAAGCCGAAAGGCAUGGAGAAGGCCCAUGUACCU”: the “apparent Kd” value runs as follows: under setting [3], 71.6 nM; under setting [4], 15.3 nM. The matching figures for “CCGAUUAGCACAGGAUAUGGGAAUUCGUAGUUUCCAGAAGGGUGAGCCAAUACAUGAGGAUCACCCAUGUGCGGUAGGUCGAGA”: 51.1 nM and 60.7 nM.

With “CUUUUGUGAGGAUAUCAGUAGUAAAUAAAUAUAAUUACUACUGAGAAGGCACAUGAGGAUCACCCAUGUUCCUC”, the “apparent Kd” value was 39.7 nM under setting [2] and 274 nM under setting [1].

In the case of “UUGGACGUCGUAGGAUAUGUAGGAUAUUCCUACAUGAGGAUCACCCAUGUUGACAUGGAAGAAGGACAGAAGGACGAGGUCCAU”, the “apparent Kd” value is, setting by setting: under setting [3], 241 nM; under setting [4], 4.93 nM. For the sequence “CGAUAAUAUAGUUAUCCGUAACGGACAUGAGGAUCACCCAUGUAGGAUAUGUUACUCAACGAGUAACAGAAGGACAUGAGUCUU”, the “apparent Kd” value under setting [2] turned out to be 14.8 nM and the “apparent Kd” value under setting [1] was 109 nM. In the same order, the values of “AAAGUUCGAGGAUAUCUACUUAGCUACAUGAGGAUCACCCAUGUUAUCCUCCCGCUGGGAAGAGAAGGCGGUUAAA” are 36.5 nM and 210 nM. With “UGGUUUGGGCUAGAUGCACAGACAUGAGGAUCACCCAUGUCUGAGGAUAUGCGUCAACAUAGGCAGCAGAAGGCAGACAUUCGC”, the “apparent Kd” value reads like this: under setting [2], 16.8 nM; under setting [1], 30.5 nM. In the same order, the values of “UUUAUAAAGGUAGGAUAUUGUAUUAUAAUUAAAUAAGAAGGAUCUCACAUGAGGAUCACCCAUGUAAGAGGAUCACCCAUGUAU” are 8.68 nM and 9.25 nM. In the case of “AUUAACUACAUAGGAUAUUGAUACAUGAGGAUCACCCAUGUCACCCAUUUAUAUAUUAAUAUUGACAAGAAGGAUGUGGUUACA”, the “apparent Kd” value was determined as 13.1 nM under setting [3] and 6.13 nM under setting [4].

Regarding “UUAUUAUAUGUAGGAUAUGCAUAUUAUUAUUAUGCAGAAGGACAUGAGGAUCACCCAUGUAUAUUGUUAUUAUAUAUUAUAUAU”, the “apparent Kd” value by setting is: under setting [2], 25.5 nM; under setting [1], 37 nM.

A word on the apparent Kd: it is a dissociation constant that holds for the conditions of the assay.
